Experiment [1] relates to IGROV-1. Kind of experiment: Cytotoxicity against human IGROV1 cells assessed as cell growth at 10 uM after 48 hrs by SRB assay relative to control. The experiment is classed as functional. Conditions: IGROV-1, 48 h, read-out: Activity. Summed up:
(§1)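 NCI Developmental Therapeutics Program 60-cell-line screen at a single dose of 10 μM. Cells incubated with compound for 48 h at 37 °C before viability determination.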
(In general: Sulforhodamine B stains cellular protein and so reports cell mass.)

Experiment [2] can be described thus: Binding affinity to GRP78 duplex DNA (unknown origin) assessed as change in duplex DNA hyperchromicity at 0.9 to 3.9 mM after 36 hrs by thermal denaturation assay. Summed up:
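Duplex DNA (1.1 μM) annealed from complementary strands in phosphate buffer (140 mM KCl, 1 mM MgCl₂, 5 mM sodium phosphate, pH 7.2), with ligand 0.2–3.9 mM. Melting followed as % hyperchromicity at 260 nm over 5–90 °C. Tm shift measured against native duplex.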

In experiment [3] the test system is SN12C. Kind of experiment: Cytotoxicity against human SN12C cells assessed as cell growth at 10 uM after 48 hrs by SRB assay relative to control. Conditions: read-out: Activity. The experiment is classed as functional. Summed up: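 Single-dose (10 μM) screen run by the NCI Developmental Therapeutics Program on its 60 human cancer cell line panel. Viability was determined after 48 h incubation with the cells at 37 °C.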

Experiment [4] concerns NCI-H460. As to the kind of experiment: Cytotoxicity against human NCI-H460 cells assessed as cell growth at 10 uM after 48 hrs by SRB assay relative to control. The class given is functional. Conditions: NCI-H460, 48 h, read-out: Activity. In a few lines:
as §1

Experiment [5] has as its system NCI-H226. Kind of experiment: Cytotoxicity against human NCI-H226 cells assessed as cell growth at 10 uM after 48 hrs by SRB assay relative to control. The experiment is classed as functional. Conditions: NCI-H226, 48 h, read-out: Activity. Summed up: as §1
In experiment [6] the test system is OVCAR-5. As to the kind of experiment: Cytotoxicity against human OVCAR5 cells assessed as cell growth at 10 uM after 48 hrs by SRB assay relative to control. The class given is functional. Conditions: OVCAR-5, 48 h, read-out: Activity. In a few lines: as §1
The test system of experiment [7] is Hs-578T. As to the kind of experiment: Cytotoxicity against human Hs578T cells assessed as cell growth at 10 uM after 48 hrs by SRB assay relative to control. The experiment is classed as functional. Conditions: read-out: Activity. Summed up:
as §1

Our source for the growth and Activity values is ChEMBL document CHEMBL2434893, “Synthesis, DNA binding and anti-leukemic activity of an aminoacyl nucleolipid” (Bioorg Med Chem Lett, 2013).

Activity calls are given as the source filed them. The rule behind the calls is not given here.

With `CCCCCCCCCCCCCCCC(=O)O[C@@H]1[C@H](OC(=O)CCCCCCCCCCCCCCC)[C@@H](C(=O)N[C@@H](CCCCN)C(=O)OC)O[C@H]1n1cnc2c(=O)[nH]c(NC(=O)C(C)C)nc21.Cl`, the growth at 10 µM in experiment [1] was determined as 91.8%; in experiment [3], 105%; in experiment [4] it was 101%; in experiment [5], 102%; in experiment [6], 108%; in experiment [7], 107%. The outcome in experiment [2] was Active.
